We go through four molecules from ChEMBL document CHEMBL3044892, “Primary study on mode of action for macrocyclic fungicide candidates (7B3, D1) against Rhizoctonia solani Kuhn” (J Agric Food Chem, 2010).

Values after ≈ are worked out from the molar mass of the structure shown. Active and inactive are the calls of the source. The rule behind the calls is not given here.

For assay [1], the system named is Rhizoctonia solani. In words: Fungicidal activity against Rhizoctonia solani assessed as induction of electrolyte leakage from hyphae at 50 ug/mL by cell membrane permeability assay. It is filed as functional, organism-based.
The subject of assay [2] is Alternaria kikuchiana. Kind of assay: Fungicidal activity against Alternaria kikuchiana Tanaka assessed as inhibition rate. It is filed as functional.
The subject of assay [3] is Colletotrichum orbiculare. In words: Fungicidal activity against Colletotrichum orbiculare assessed as inhibition rate. The assay is classed as functional.
The next assay concerns Fulvia fulva. Kind of assay: Fungicidal activity against Passalora fulva Cooke Ciferri assessed as inhibition rate. The assay is classed as functional.
The subject of the next assay is Verticillium dahliae. In words: Fungicidal activity against Verticillium dahliae assessed as inhibition rate. It is filed as functional.
The subject of assay [4] is Rhizoctonia solani. Kind of assay: Fungicidal activity against Rhizoctonia solani assessed as thicker hyphae and abnormally thickened walls of the septa at 50 ug/mL by Transmission electron micrography. It is filed as functional, organism-based. An outline of the steps: (§1)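 R. solani grown 3 days on PDA with 0 or 50 μg mL-1 test compound; 5 mm hyphal tips from colony margin fixed in 4% glutaraldehyde at 4 C, then 1% osmium tetroxide, acetone-dehydrated, Epon-embedded; thin sections double-stained with uranyl acetate and lead citrate, examined by TEM versus untreated control.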

For assay [5], the system named is Rhizoctonia solani. Kind of assay: Fungicidal activity against Rhizoctonia solani assessed as disappearance of septal pore caps at 50 ug/mL by Transmission electron micrography. It is filed as functional, organism-based. The method, boiled down:
as §1

Assay [6] concerns Rhizoctonia solani. Kind of assay: Fungicidal activity against Rhizoctonia solani assessed as inhibition of intact mycelia respiration at 100 ug/mL by […]. It is filed as functional. The method, boiled down:
(§2)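 Intact R. solani mycelia from 5-day PD shake culture (25 C, 150 rpm), washed, resuspended at 50 mg fresh weight mL-1 in 0.1 M phosphate buffer pH 7.2 with 2% glucose; treated with 10 or 100 μg mL-1; O2 uptake by oxygraph at 25 C before and after addition; inhibition = (R0-R1)/R0 × 100; n = 3.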

Another assay concerns Sclerotinia sclerotiorum. Kind of assay: Fungicidal activity against Sclerotinia sclerotiorum assessed as inhibition rate. The assay is classed as functional.
In assay [7] the test system is Rhizoctonia solani. Kind of assay: Fungicidal activity against Rhizoctonia solani assessed as inhibition rate. The assay is classed as functional.
Assay [8] has as its system Rhizoctonia solani. Kind of assay: Fungicidal activity against Rhizoctonia solani assessed as reduction in mycelia growth at 50 ug/mL. The assay is classed as functional, organism-based.
The test system of assay [9] is Rhizoctonia solani. In words: Fungicidal activity against Rhizoctonia solani assessed as disorganized organelles and decreased in the hyphae cytoplasm at 50 ug/mL by Transmission electron micrography. It is filed as functional, organism-based. The method, boiled down:
as §1

The test system of assay [10] is Rhizoctonia solani. In words: Fungicidal activity against Rhizoctonia solani assessed as mycelia rough surface and formed irregular ramification or abnormal configuration at 50 ug/mL by scanning electron micrography. It is filed as functional, organism-based. An outline of the steps: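 Hyphal tips (5 mm) cut from margins of R. solani colonies grown 3 days on PDA containing 0 or 50 μg mL-1 compound; glutaraldehyde (4%, 4 C) and osmium tetroxide fixation, graded acetone dehydration, critical-point drying, gold coating; imaged by SEM at 18-20 kV accelerating voltage.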

The test system of assay [11] is Rhizoctonia solani. Kind of assay: Fungicidal activity against Rhizoctonia solani assessed as inhibition of intact mycelia respiration at 10 ug/mL by […]. It is filed as functional. The method, boiled down:
as §2

Assay [12] has as its system Alternaria kikuchiana. Kind of assay: Fungicidal activity against Alternaria kikuchiana by mycelium growth rate test. The assay is classed as functional, organism-based.
The test system of a further assay is Phyllosticta. In words: Fungicidal activity against Phyllospicpa physaleos Sacc., by mycelium growth rate test. It is filed as functional, organism-based.
Assay [13] has as its system Rhizoctonia solani. In words: Fungicidal activity against Rhizoctonia solani by mycelium growth rate test. The assay is classed as functional, organism-based.
A further assay relates to Botrytis cinerea. Kind of assay: Fungicidal activity against Botryotinia fuckeliana by mycelium growth rate test. It is filed as functional, organism-based.
Assay [14] deals with Rhizoctonia solani. Kind of assay: Fungicidal activity against Rhizoctonia solani assessed as prevention in cotton at 140 g/ha by field efficacy trail. It is filed as functional.

Broadly, the inhibition is how much of the control response was suppressed. Broadly, the EC50 is the concentration that produces a half-maximal response.

For `CC(C)(C)C(=O)C(Oc1ccc(Cl)cc1)n1cncn1` (stereo unspecified), in the assay on Rhizoctonia solani [1], the outcome was inactive.

For the molecule `F[B-](F)(F)F.O=C1CCCCCCCCCCC[NH2+]CCO1`, the “inhibition (INH)” value amounted to 85.7% in the assay on Alternaria kikuchiana [2]; 73.2% in [3]; 89.3% in the assay with Fulvia fulva; 86.9% with Verticillium dahliae; 85.7% in the assay on Sclerotinia sclerotiorum; 96% in the assay with Rhizoctonia solani [7]. The result with Rhizoctonia solani [4] and in the assay with Rhizoctonia solani [5] was Active. In addition, the inhibition at 100 µg/mL with Rhizoctonia solani [6] amounted to 3%. Further, the inhibition entry in the assay on Rhizoctonia solani [8], with Rhizoctonia solani [9] and in the assay on Rhizoctonia solani [10] was “Active” throughout. Further, the inhibition at 10 µg/mL with Rhizoctonia solani [11] was 1.67%.

On to `CCCO/N=C1\CCCCCCCCCCC(=O)NCCC1`, for which the EC50 was 1.2 µg/mL (≈ 3.86 µM) with Alternaria kikuchiana [12], 1.9 µg/mL (≈ 6.12 µM) in the assay with Phyllosticta, 4.6 µg/mL (≈ 14.8 µM) in the assay on Rhizoctonia solani [13] and 8.6 µg/mL (≈ 27.7 µM) in the assay with Botrytis cinerea. In addition, the result with Rhizoctonia solani [4] was Active. In the assay on Rhizoctonia solani [6], the inhibition at 100 µg/mL turned out to be 12.1%. Also, the inhibition result in the assay with Rhizoctonia solani [8], in the assay with Rhizoctonia solani [9] and in the assay on Rhizoctonia solani [10] was “Active” in each case. In addition, the inhibition at 10 µg/mL in the assay on Rhizoctonia solani [11] stood at 3.39%. The Activity in the assay on Rhizoctonia solani [14] is 64%.

As for `CO/C=C(/C(=O)OC)c1ccccc1Oc1cc(Oc2ccccc2C#N)ncn1` [AZOXYSTROBIN], in the assay with Rhizoctonia solani [11], the inhibition at 10 µg/mL turned out to be 84.9%.
